Experimental data from PMC10955609 (Clinical and Translational Science, 2024).

Key:
[1] = system: imiquimod (IMQ)-induced skin inflammation (TLR7 activation); assay: IMQ skin challenge: skin perfusion; format: in vivo, human; conditions: for Erythema: GMR of treatment effect vs. placebo (90% CrI): same dosing; for Clinical evaluation of skin reactions (visual grading): vs placebo
Method in brief: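 Healthy men (12 per arm) took test compound (120 or 100 mg), placebo or prednisolone 20 mg b.i.d. orally for 7 days. From Day 3, 5% imiquimod cream (100 mg) went daily on tape-stripped back skin under 12-mm occlusion chambers for 3 days. Erythema (3D imaging), LSCI perfusion and CEA were read at baseline, 24, 48 and 72 h. Bayesian repeated-measures ANCOVA used log-transformed change from baseline.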

[2] = system: imiquimod (IMQ)-induced skin inflammation (TLR7 activation); assay: Skin suction blister fluid analysis after IMQ challenge; format: in vivo, human; conditions: for Responses of CD8+ T cells and dendritic cells in suction blister fluid: 72 h after start of IMQ challenge; for IMQ-driven IP-10 and MxA in skin suction blister exudate: analysis on Day 6
Method in brief: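 Suction blisters were raised by negative-pressure device on imiquimod-inflamed back skin at baseline and 24, 48 and 72 h after challenge start. Subjects were healthy men, 12 per arm, on oral twice-daily treatment begun 2 days before challenge. Blister fluid was analysed for immune cell subsets by flow cytometry and for cytokines/chemokines by multiplex immunoassay.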

[3] = system: LPS-driven systemic inflammation (TLR4 activation); assay: Systemic intravenous LPS challenge; format: in vivo, human; conditions: for Mild increase in core temperature after LPS: 2–6 h after i.v. LPS challenge; for LPS-driven increases in systolic blood pressure and pulse rate / Anti-inflammatory cytokine IL-10 after LPS challenge: compared with placebo; for Suppression of circulating TNF-α response vs. placebo / Anti-inflammatory cytokine IL-10 after LPS challenge / LPS-induced increases in IL-8, CRP and procalcitonin / IL-6 (blood): GMR of treatment effect vs. placebo (90% CrI) / TNF-α (blood): GMR of treatment effect vs. placebo (90% CrI): i.v. LPS challenge; for Suppression of circulating TNF-α response vs. placebo: averaged 0.5 to 6 h after LPS; for LPS-induced increases in IL-8, CRP and procalcitonin: vs placebo; for IL-6 (blood): GMR of treatment effect vs. placebo (90% CrI) / TNF-α (blood): GMR of treatment effect vs. placebo (90% CrI): same dosing
Method in brief: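 On Day 7 of twice-daily oral treatment (12 healthy men per arm), purified E. coli O113 LPS 1 ng/kg in glucose 2.5%–NaCl 0.45% was given as a 2-min i.v. infusion. Hydration infusion ran from 2 h before to 6 h after. Cytokines, acute phase proteins, leukocytes, pulse, blood pressure and temperature were followed from 0.5 to 24 h. Bayesian repeated-measures ANCOVA gave GMR vs placebo (90% CrI).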

[4] = system: LPS (TLR4 agonist)-driven cytokine release in whole blood; assay: Ex vivo whole blood challenge with LPS; format: cell-based, human
Method in brief: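 Blood was drawn from healthy men, 12 per arm, at two baselines (Day −1, Day 1) and on Day 6 of oral twice-daily dosing. Challenges were run in duplicate at 37°C for 24 h: LPS 0.1 ng/mL or R848 0.35 μg/mL in prefilled culture tubes, and IL-1β 125 ng/mL in sodium heparin tubes. Supernatant cytokines were measured by multiplex immunoassay.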

[5] = PK in plasma and skin suction blister fluid; format: in vivo, human; conditions: for Individual suction blister fluid versus plasma ratio, geometric mean (CV): Day 6; for Total concentration in blister fluid, geometric mean (CV): Day 6, 2–4 h after drug intake, unchallenged skin
Method in brief: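 Healthy men, 12 per arm, took test compound orally twice daily for 7 days. Total drug was measured in plasma and suction blister fluid on Day 6, […], and reported as geometric mean (CV). Blister-fluid-to-plasma ratios were calculated per subject.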

Safety monitoring = format: in vivo, human; conditions: safety analysis set; BAY groups N = 13, prednisolone N = 12; 7 days b.i.d.
[6] = system: LPS (TLR4)-driven TNF-α release in whole blood; conditions: 120 mg b.i.d. BAY1834845, 100 mg b.i.d. BAY1830839; ref multiple ascending dose phase I studies; cited from earlier work
[7] = system: imiquimod (IMQ)-induced psoriasis; conditions: mice, compared with vehicle; cited from earlier work
[8] = 120 mg b.i.d. BAY1834845, 100 mg b.i.d. BAY1830839; ref multiple ascending dose phase I studies; cited from earlier work
IL-1β-induced cytokines = conditions: upregulation in comparison with vehicle control also reported; cited from earlier work

Individual suction blister fluid versus plasma ratio, geometric mean (CV) [5] | Total concentration in blister fluid, geometric mean (CV) [5] | SMILES | Erythema: GMR of treatment effect vs. placebo (90% CrI) [1] | Clinical evaluation of skin reactions (visual grading) [1] | Responses of CD8+ T cells and dendritic cells in suction blister fluid [2] | IMQ-driven IP-10 and MxA in skin suction blister exudate [2] | Mild increase in core temperature after LPS [3] | LPS-driven increases in systolic blood pressure and pulse rate [3] | Suppression of circulating TNF-α response vs. placebo [3] [%] | Anti-inflammatory cytokine IL-10 after LPS challenge [3] | LPS-induced increases in IL-8, CRP and procalcitonin [3] | IL-6 (blood): GMR of treatment effect vs. placebo (90% CrI) [3] | TNF-α (blood): GMR of treatment effect vs. placebo (90% CrI) [3] | Inhibition of TLR4-driven IL-6 in ex vivo whole blood challenge [4] | Inhibition of TLR4-driven TNF-α in ex vivo whole blood challenge [4] | Mean suppression of TNFα (TLR4-cytokine release in ex vivo whole blood assay) [6] [%] | Severity of psoriasis-like lesions; extent of erythema, skin thickening and scaling [7] | Systemic exposure [8] | also measured
0.59 (16.2%) | 3.0 (28.3%) mg/L | CC(C)(O)CCn1cc2cc(NC(=O)c3cccc(C(F)(F)F)n3)c(C(C)(C)O)cc2n1 [BAY1830839] | 0.83 | less severe inflammatory reaction | suppressed | strongly suppressed | without suppressing | suppressed | ≥ 80 | did not lead to an increase | inhibited | 0.26 (0.17, 0.34) | 0.14 (0.09, 0.19) | 73% | 75% | 70 | significantly reduced | 4.3 (42.8%) mg/L | Erythema: GMR of treatment effect vs. placebo (90% CrI) ([1]; listed as BAY 1830839): 0.83 (0.67, 0.99); Any treatment-emergent AE (Safety monitoring): 8 (61.5%) n (%) of participants
 |  | CC[C@@H]1[C@H](F)C(=O)N[C@@H]1COc1nccc2cc(C(N)=O)c(OC)cc12 [PF‐06650833] |  |  |  |  |  |  |  |  |  |  |  |  |  |  |  |  | Effects on IL-1β-induced cytokines (IL-1β-induced cytokines): weak effects
 |  | C[C@]12C=CC(=O)C=C1CC[C@@H]1[C@@H]2[C@@H](O)C[C@@]2(C)[C@H]1CC[C@]2(O)C(=O)CO [Prednisolone, prednisolone, reference compound] | 0.86 (0.69, 1.02) |  | suppressed | strongly suppressed |  |  |  | induced |  | 0.31 (0.21, 0.41) | 0.31 (0.20, 0.41) |  |  |  |  |  | Erythema: GMR of treatment effect vs. placebo (90% CrI) ([1]; listed as prednisolone): 0.86; Responses of NK cells and classical monocytes in suction blister fluid ([2]; 72 h post-challenge, after preceding increase up to 48 h): markedly suppressed
0.43 (22.7%) | 2.6 (32.3%) mg/L | CC(C)(O)c1cc2nn(CCS(C)(=O)=O)cc2cc1NC(=O)c1cccc(C(F)(F)F)n1 [BAY1834845, zabedosertib] | 0.75 | less severe inflammatory reaction | suppressed | strongly suppressed | without suppressing | suppressed | ≥ 80 | did not lead to an increase | inhibited | 0.27 (0.18, 0.36) | 0.20 (0.13, 0.27) | approximately 50% | approximately 50% | 40 | significantly reduced | 5.2 (19.4%) mg/L | Erythema: GMR of treatment effect vs. placebo (90% CrI) ([1]; listed as BAY 1834845): 0.75 (0.60, 0.89)
